According to ChEMBL document CHEMBL1275590, “Novel arylimidamides for treatment of visceral leishmaniasis” (Antimicrob Agents Chemother, 2010):

Assays:
[1] = Induction of mutagenicity in Salmonella serovar Typhimurium TA 100 assessed as number of revertant colonies at 100 ug by Ames assay in presence of Aroclor 1254-induced rat liver S9 metabolic activation system; assay type: toxicity, subcellular, Salmonella enterica subsp. enterica serovar Typhimurium
Method in brief: (§1)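 Ames plate incorporation with S. Typhimurium TA98 and TA100, with or without Aroclor 1254-induced rat liver S9 (10% vol/vol). Compound was dissolved in sterile water and serially diluted to 1–500 μg/plate. Positive controls were 2-nitrofluorene and sodium azide without S9, and 2-aminoanthracene with S9; sterile water and DMSO served as vehicles. Revertant colonies and background lawn were scored. A mutagen was defined as a mean revertant count at least 2-fold over solvent control. Single experiment.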

[2] = Induction of mutagenicity in Salmonella serovar Typhimurium TA 98 assessed as number of revertant colonies at 5 ug by Ames assay; assay type: toxicity, Salmonella enterica subsp. enterica serovar Typhimurium; details: in vivo; method in brief: as §1
[3] = Induction of mutagenicity in Salmonella serovar Typhimurium TA 98 assessed as number of revertant colonies at 100 ug by Ames assay; assay type: toxicity, Salmonella enterica subsp. enterica serovar Typhimurium; details: in vivo; method in brief: as §1
[4] = Induction of mutagenicity in Salmonella serovar Typhimurium TA 100 assessed as number of revertant colonies at 50 ug by Ames assay; assay type: toxicity, Salmonella enterica subsp. enterica serovar Typhimurium; details: in vivo; method in brief: as §1
Leishmania donovani = test: Antileishmanial activity against Leishmania donovani WR378 infected in golden Syrian hamster assessed as reduction in liver parasitemia at 100 mg/kg/day, po administered for five days; assay type: functional; details: 120 h
Method in brief: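 11-day golden hamster VL model adapted from an 8-day method, using L. donovani WR378 metacyclic promastigotes. Dosing was oral, once daily for 5 days. Animals were euthanized on day 11 post-infection. Liver, spleen and femoral bone marrow (flushed with Schneider's medium) were harvested.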

[5] = Cmax in Swiss Webster mouse at 5 mg/kg, iv by HPLC-MS/MS analysis; assay type: ADME, organism-based; set-up: dose 5 mg/kg, route intravenous; details: in vivo
Method in brief: (§2)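 Male Swiss Webster mice, n = 3 per time point. For i.v., the compound was dissolved in sterile water, diluted 1:1 with 2× saline, and given as a tail-vein bolus over ~10–20 s. For p.o., it was given by gavage in sterile water. Dose volume was 5 ml/kg. Terminal plasma was taken from 5 min to 72 h and measured by HPLC-MS/MS (calibration 2.5–10,000 nM). Parameters came from noncompartmental analysis.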

[6] = Drug level in Swiss Webster mouse spleen at 5 mg/kg, iv after 2 hrs by HPLC/UV analysis; details: read-out: Drug uptake
[7] = Drug level in Swiss Webster mouse kidney at 70 mg/kg, po after 2 hrs by HPLC/UV analysis; details: read-out: Drug uptake
Mus musculus [8] = test: Toxicity in BALB/c mouse assessed as liver necrosis at 150 mg/kg/day, po; assay type: organism-based; set-up: route oral; details: in vivo
Method in brief: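 Female BALB/c mice (n = 5 per dose), dosed once daily for 5 consecutive days p.o. (20 ml/kg) or i.v. (10 ml/kg) with compound in sterile water, prepared fresh daily under yellow light. Vehicle controls n = 5 per route. Clinical observations, body weights, serum chemistry and hematology on day 6 before necropsy; histopathology of formalin-fixed tissues. Chemistry analysed by one-way ANOVA with Dunnett's posttest.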

[9] = Cmax in Swiss Webster mouse at 131 mg/kg, po by HPLC-MS/MS analysis; assay type: ADME, organism-based; set-up: dose 131 mg/kg, route oral; details: in vivo; method in brief: as §2
Mus musculus [10] = test: Toxicity in BALB/c mouse assessed as occurrence of tremor at 30 mg/kg, iv; assay type: organism-based; set-up: dose 30 mg/kg, route intravenous; details: in vivo
Method in brief: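 Single-dose escalation: female BALB/c mice (n = 1 per dose level) given one i.v. dose in sterile water (10 ml/kg), 5–50 mg/kg, observed for 2 days.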

`CC(C)Oc1cc(NC(=N)c2ccccn2)ccc1-c1ccc(-c2ccc(NC(=N)c3ccccn3)cc2OC(C)C)o1` showed an Activity [1] of 98, an Activity [2] of 29 and an Activity [3] of 34. The Activity [4] was 79, the inhibition in vivo at 100 mg/kg/day (Leishmania donovani) was 89% and the Cmax [5] was 10.4 µM. For the same compound, the concentration at 2 h [6] was 13.5 µM and the concentration at 2 h [7] was 30.3 µM.

For `CCOc1cc(NC(=N)c2ccccn2)ccc1-c1ccc(-c2ccc(NC(=N)c3ccccn3)cc2OCC)o1`, the Activity (Mus musculus [8]) was “Toxic”, the Cmax [9] was 1.68 µM and the Activity (Mus musculus [10]) was “Toxic”.
